Screening results as filed in PubChem BioAssay.
Hits are enriched below; roughly 1.8% of the tested compounds scored in any of these assays.
TRAIL sens C8 = caspase-8 TRAIL sensitization; NB7+C8 cells + TRAIL, ATPlite viability luminescence; 360,000 compounds, 1% hits; inhibition (viability loss, TRAIL sensitization), % at 10 µM;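 active = compounds causing at least 50% loss of cell viability in the single-dose screen, relative to plate controls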
FLuc stim CS = firefly luciferase counter-screen for stimulation assays; 200,000 tested, under 10 active; ATPlite luciferase biochemical, luminescence, 10 min; 0 = ATP-free wells, 1 = DMSO control; AID 1027; activation factor at 10 µM;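 active = luciferase activation factor, scaled between plate controls, of at least 2 with compound at 10 µM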
Target sequence (P08659 whole entry, looked up): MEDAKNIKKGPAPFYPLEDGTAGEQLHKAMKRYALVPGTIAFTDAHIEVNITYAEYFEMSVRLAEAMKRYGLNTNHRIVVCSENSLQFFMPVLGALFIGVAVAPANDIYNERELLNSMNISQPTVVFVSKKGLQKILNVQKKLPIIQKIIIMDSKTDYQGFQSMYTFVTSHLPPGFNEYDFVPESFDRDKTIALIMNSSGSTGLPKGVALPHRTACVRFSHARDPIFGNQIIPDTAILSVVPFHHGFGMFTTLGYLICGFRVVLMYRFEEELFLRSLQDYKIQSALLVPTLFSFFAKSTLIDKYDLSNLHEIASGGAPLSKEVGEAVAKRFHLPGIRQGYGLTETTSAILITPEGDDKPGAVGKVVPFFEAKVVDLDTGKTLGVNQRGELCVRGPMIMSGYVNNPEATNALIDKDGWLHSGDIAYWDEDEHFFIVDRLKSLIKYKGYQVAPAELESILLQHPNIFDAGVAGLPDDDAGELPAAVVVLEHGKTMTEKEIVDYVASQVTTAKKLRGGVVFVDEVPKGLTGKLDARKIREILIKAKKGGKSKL
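Assay system: Luciferase/luciferin reagent mix; Medium: PBS as buffer for the ATP substrate; Dosing: test compounds dosed from 2 mM stocks in 100% DMSO; Times: 10 min, room temperature; Signal: luminescence from luciferase reaction; Read-out: luciferase activation; Controls: No-ATP low control, compound-free enzyme-plus-ATP high control.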
PPC-1+TRAIL kill = kills PPC-1 cancer cells in the presence of TRAIL; PPC-1 cells + TRAIL, ATPLite viability luminescence; cell killing (% activity), % at 4 µM or 5 µM; 220,000 compounds, 0.41% hits;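 active = cell killing above 50% in the first pass at 4 µM, then a duplicate retest at 5 µM averaging 50% or more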;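 note: plate controls were cells with TRAIL plus DMSO for no effect and medium-only wells lacking cells for full effect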
hiPSC survival = enhancers of human iPSC single-cell survival | hiPSC single-cell survival, ATPlite luminescence; 100% = ROCK inhibitor wells, 0% = DMSO | survival enhancement, % at 20 µM | 360,000 compounds, 0.044% hits; in the data active = survival enhancement above about 18%;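 note: cells exposed to compounds for 16 hours before the ATP read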
FLuc inh counter = inhibits firefly luciferase, flagging false hits in luciferase inhibition screens; P08659; ATPLite firefly luciferase biochemical luminescence, 10 min; inhibition, % at 10 µM; 200,000 compounds, 1.5% hits; AID 1006;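 active = inhibition above about 50% when tested at 10 µM, limit read from the data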
MIN6 prolif-1 = inducers of beta-cell replication in MIN6 cells. MIN6 cells proliferation, ATPlite luminescence, 48 h; cells starved in 0.2% serum; 100% = growth in 10% serum. proliferation, % at 10 µM. 330,000 compounds, 0.29% hits. AID 2380;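 active = compounds whose signal lies at least 3.5 SD above the mean of all wells on their plate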;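 note: 0% = DMSO-treated cells in low-serum medium and 100% = 10% serum control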
MIN6 prolif-2 = MIN6 beta-cell replication induction, confirmed; MIN6 beta-cell proliferation, ATPlite luminescence, 48 h; cells kept in 0.2% serum; scaled between 0.2% and 10% serum; proliferation increase, % at 50 µM; shares compounds with MIN6 prolif-1; 920 tested, under 10 active;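 active = proliferation increase above 40% at any of the four tested concentrations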
* marks the source's active call; other numbers are inactive results.

Results for CCC(C(=O)OCC(=O)Nc1cc(Cl)cc(Cl)c1)c1ccccc1 (centres undefined) ?
TRAIL sens C8: -8.4; FLuc stim CS: 1; PPC-1+TRAIL kill: 17.1; hiPSC survival: 3.0; FLuc inh counter: -0.9; MIN6 prolif-1: -6.1

Results for COc1ccc(S(=O)(=O)Cc2ccc(C(=O)NCCc3cc(OC)ccc3OC)o2)cc1 ?
TRAIL sens C8: -8.2; FLuc stim CS: 1; PPC-1+TRAIL kill: 8.6; hiPSC survival: -0.6; FLuc inh counter: 0.3; MIN6 prolif-1: 7.5*; MIN6 prolif-2: 0.6

How did CCc1ccc(N2CC(C(=O)N/N=C/c3ccccc3)CC2=O)cc1 (centres undefined) do in these assays?
TRAIL sens C8: 15.2; hiPSC survival: 5.4; MIN6 prolif-1: 2.3

Results for CCOc1ccccc1N1CCN(C(=O)c2ccc(OCC(=O)N3CCOCC3)c(OC)c2)CC1 ?
TRAIL sens C8: -6.8; hiPSC survival: -0.4; MIN6 prolif-1: 14.3*; MIN6 prolif-2: -2.2

What do the screens show for `CC(OC(=O)CCCC(=O)Nc1ccccc1)C(=O)c1ccccc1` (centres undefined)?
TRAIL sens C8: -7.8; hiPSC survival: 0.1; MIN6 prolif-1: -4.6

How did C=CCCC(=O)N1CCCC(Cc2cccc(Cl)c2)(C(=O)OCC)C1 (centres undefined) do in these assays?
TRAIL sens C8: 2.5; hiPSC survival: -0.4; MIN6 prolif-1: 1.8

How did O=C(CC1C(=O)NCCN1CC1CCCCC1)NCCc1ccc(F)cc1 (centres undefined) do in these assays?
TRAIL sens C8: -5.0; FLuc stim CS: 1.1; hiPSC survival: -0.8; FLuc inh counter: -6.9; MIN6 prolif-1: 0.1

What do the screens show for `CC(=O)c1ccc(OCC(=O)NC2CCS(=O)(=O)C2)cc1` (centres undefined)?
TRAIL sens C8: 1.6; FLuc stim CS: 1; PPC-1+TRAIL kill: 18.2; hiPSC survival: 3.4; FLuc inh counter: -1.7; MIN6 prolif-1: 5.0*; MIN6 prolif-2: 0.2

Results for CCc1ccc(NC(=O)C(=O)NCC2CCCN2S(=O)(=O)c2ccccc2)cc1 (centres undefined) ?
TRAIL sens C8: -6.5; hiPSC survival: 0.6; MIN6 prolif-1: -3.7

How did CCOc1ccc(-c2nc(-c3cccnc3)no2)cc1OCC do in these assays?
TRAIL sens C8: -12.4; FLuc stim CS: 1; PPC-1+TRAIL kill: 10.4; hiPSC survival: 0.0; FLuc inh counter: -3.9; MIN6 prolif-1: 9.7*; MIN6 prolif-2: -0.7

How did CC(=O)Nc1sc(NC(=O)c2ccccc2)nc1-c1cccs1 do in these assays?
TRAIL sens C8: 10.1; FLuc stim CS: 1.1; PPC-1+TRAIL kill: 1.7; hiPSC survival: -0.3; FLuc inh counter: -5.5; MIN6 prolif-1: 0.5

How did CCOc1ccccc1NC(=O)CCc1c(C)nn(-c2ccc(N3CCCCC3)nn2)c1C do in these assays?
TRAIL sens C8: 26.0; hiPSC survival: -0.1; MIN6 prolif-1: -0.6

Results for COc1ccc(OC)c(/C=N/NC(=O)CSc2cc(C)nc3c(OC)cccc23)c1 ?
TRAIL sens C8: 9.4; FLuc stim CS: 1.1; PPC-1+TRAIL kill: -2.3; hiPSC survival: -0.8; FLuc inh counter: -8.6; MIN6 prolif-1: 10.2*; MIN6 prolif-2: -1.1

Results for Cc1ccc2nc(NC(=O)c3ccc(N4C(=O)CCC4=O)cc3)sc2c1 ?
TRAIL sens C8: 13.3; FLuc stim CS: 0.9; PPC-1+TRAIL kill: 14.0; hiPSC survival: -0.9; FLuc inh counter: 9.5; MIN6 prolif-1: -1.6

How did COc1cccc(N2CCN(c3ccc([N+](=O)[O-])cn3)CC2)c1 do in these assays?
TRAIL sens C8: 1.3; hiPSC survival: 1.9; MIN6 prolif-1: 0.8

Results for CC(C)=CC/C=C1\CCC(C(=O)O)C(C(=O)O)C1 (centres undefined) ?
TRAIL sens C8: -2.8; FLuc stim CS: 1.1; PPC-1+TRAIL kill: -8.7; hiPSC survival: -1.4; FLuc inh counter: -5.0; MIN6 prolif-1: 5.5*; MIN6 prolif-2: -2.0

Results for Cc1[nH]nc2c1C(c1cccs1)C1=C(CC(C)(C)CC1=O)N2 (centres undefined) ?
TRAIL sens C8: 4.5; FLuc stim CS: 1.1; PPC-1+TRAIL kill: 6.6; hiPSC survival: -0.6; FLuc inh counter: -10.3; MIN6 prolif-1: -2.0

How did CCOc1cc(-c2nc(-c3cc(OC)c(OC)c(OC)c3)no2)cc(OCC)c1OCC do in these assays?
MIN6 prolif-1: 6.5*; MIN6 prolif-2: 2.9

Results for Cc1cccc(NC(=O)CNC(=O)CN2C(=O)NC(C)(CCC(C)C)C2=O)c1C (centres undefined) ?
TRAIL sens C8: 4.7; hiPSC survival: 0.5

How did O=C(OCc1nnc(-c2ccccc2)o1)c1cccc(-n2cnnn2)c1 do in these assays?
TRAIL sens C8: -14.1; hiPSC survival: -0.5; MIN6 prolif-1: 11.0*; MIN6 prolif-2: 1.2

What do the screens show for `CC(C)n1cnc2c(N(C)c3cccc(Cl)c3)nc(N(CCO)CCO)nc21`?
TRAIL sens C8: 31.6; PPC-1+TRAIL kill: -7.8; hiPSC survival: 12.5; MIN6 prolif-1: 17.5*; MIN6 prolif-2: -0.5

Results for C/C(=N\NC(=O)COc1ccc(C)cc1C(C)C)c1ccc(-n2ccnc2)cc1 ?
TRAIL sens C8: 33.6; FLuc stim CS: 0.6; PPC-1+TRAIL kill: 24.2; hiPSC survival: -1.8; FLuc inh counter: 42.7; MIN6 prolif-1: 0.0

What do the screens show for `COCc1c(C(=O)NCCOc2ccc(Cl)cc2)oc2ccccc12`?
TRAIL sens C8: 2.3; hiPSC survival: -0.3; MIN6 prolif-1: -3.9

Results for CCN(CCn1cccn1)Cc1nc(-c2ccc(OC)cc2)no1 ?
TRAIL sens C8: -1.4; FLuc stim CS: 1; PPC-1+TRAIL kill: 6.4; hiPSC survival: -0.8; FLuc inh counter: -1.3; MIN6 prolif-1: 7.2*; MIN6 prolif-2: -2.4

What do the screens show for `O=P(O)(CCCP(=O)(O)CCc1ccccc1)CCc1ccccc1`?
TRAIL sens C8: 4.8; FLuc stim CS: 1; PPC-1+TRAIL kill: -0.2; hiPSC survival: -1.7; FLuc inh counter: -2.0; MIN6 prolif-1: 8.8*; MIN6 prolif-2: -3.5

Results for COc1ccc(CCC(C)N(C)Cc2ccccc2)cc1 (centres undefined) ?
TRAIL sens C8: 5.7; hiPSC survival: -0.6; MIN6 prolif-1: 6.6*; MIN6 prolif-2: -3.9

Results for Cc1cccc2sc(NNC(=O)c3ccc(S(=O)(=O)N4CCc5ccccc5C4)cc3)nc12 ?
TRAIL sens C8: 14.9; FLuc stim CS: 1; PPC-1+TRAIL kill: 23.6; hiPSC survival: -2.9; FLuc inh counter: -3.7; MIN6 prolif-1: -6.6

What do the screens show for `CCn1c(CNC(=O)c2ccccc2OC)nnc1SCC(=O)c1ccc(F)cc1`?
TRAIL sens C8: -6.7; hiPSC survival: -0.4; MIN6 prolif-1: 5.8*; MIN6 prolif-2: 2.0

What do the screens show for `Cc1c(N=C2NC(=O)/C(=C/c3ccc(O)cc3)S2)c(=O)n(-c2ccccc2)n1C`?
TRAIL sens C8: -8.4; FLuc stim CS: 1; PPC-1+TRAIL kill: -4.2; hiPSC survival: -1.4; FLuc inh counter: -0.7; MIN6 prolif-1: 4.4*; MIN6 prolif-2: -2.2
